Laboratory results from ChEMBL document CHEMBL1157958, “Phenolic compounds from the roots of Lindera fruticosa” (J Nat Prod, 2006).

What was measured:
[1] = target: T1, Sterol O-acyltransferase 1 (Homo sapiens) (UniProt P35610); test: Inhibition of human ACAT1 at 0.4 mM
T1 sequence (whole entry): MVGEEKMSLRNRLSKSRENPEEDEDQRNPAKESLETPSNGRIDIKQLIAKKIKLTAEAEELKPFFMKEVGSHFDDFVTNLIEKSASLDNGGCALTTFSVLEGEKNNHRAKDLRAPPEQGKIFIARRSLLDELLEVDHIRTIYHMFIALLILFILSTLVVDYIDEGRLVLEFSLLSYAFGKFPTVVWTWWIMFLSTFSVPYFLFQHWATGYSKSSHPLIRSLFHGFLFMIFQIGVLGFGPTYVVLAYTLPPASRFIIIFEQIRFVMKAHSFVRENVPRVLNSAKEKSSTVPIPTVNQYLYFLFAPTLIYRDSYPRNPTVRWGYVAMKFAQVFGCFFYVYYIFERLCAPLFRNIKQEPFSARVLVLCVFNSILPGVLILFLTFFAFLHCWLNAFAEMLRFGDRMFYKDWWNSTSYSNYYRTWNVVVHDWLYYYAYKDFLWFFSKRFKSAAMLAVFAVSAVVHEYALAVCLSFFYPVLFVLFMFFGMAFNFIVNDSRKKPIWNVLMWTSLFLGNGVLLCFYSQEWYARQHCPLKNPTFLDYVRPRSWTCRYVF
In short: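 Human ACAT-1 inhibition, run by the Brecher and Chan method with slight modifications. Test concentration 0.4 mM; read-out is percent inhibition; data are mean ± standard deviation of three replicates.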

[2] = Antioxidant activity assessed as inhibition of LDL oxidation; format: functional
In short: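 LDL oxidation inhibition, run by a literature method with slight modifications. IC50 in µM; data are mean ± standard deviation of three replicates.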

| Structure (SMILES) | inhibition [1] [%] | IC50 [2] [µM] |
| --- | --- | --- |
| O=c1c2cc(O)ccc2oc2cccc(O)c12 | 31 | 386 |
| COc1cccc(O)c1C(=O)OCc1ccccc1 | 46 | 478 |
| COc1cc(OC)cc(-c2ccccc2)c1 | 43 | 48.1 |
| COc1c([C@@H](O)c2ccccc2)ccc2c1OCO2 | 31 | 192 |
| COc1cc(O)cc(-c2ccccc2)c1 | 30 | 15.5 |
| COc1c(O)ccc2oc3c(O)cc(O)cc3c(=O)c12 | 7 | 25.5 |
| COc1c(C(=O)c2ccccc2)ccc2c1OCO2 | 54 | 524 |
| CC(C)(Sc1cc(C(C)(C)C)c(O)c(C(C)(C)C)c1)Sc1cc(C(C)(C)C)c(O)c(C(C)(C)C)c1 [PROBUCOL] |  | 4.3 |
